# Data reported in ChEMBL document CHEMBL6114987, “Identification of the first-in-class dual inhibitor targeting BAG3 and HSP70 proteins to disrupt multiple chaperone pathways” (Eur J Med Chem, 2025).
# Calls of active or inactive are those of the source. The rule behind the calls is not given here.
# How the values were obtained:
# [1] = target: T1, BAG family molecular chaperone regulator 3 (Homo sapiens, UniProt O95817); assay: Binding affinity to full length recombinant human BAG3 assessed as dissociation constant by SPR analysis
# HaCaT [2] = assay: Cytotoxicity against human HaCaT cells assessed as mortality rate at 50 uM incubated for 72 hrs by MTT assay relative to control; type: toxicity, cell-based
# Outline: (§1)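 MTT reduction assay. Cells grown in DMEM/high glucose with 10 % FBS, 2 mM glutamine and penicillin/streptomycin at 37 °C, 5 % CO2. HeLa seeded at 3.5×10^3 and HaCaT at 5.0×10^3 cells/well, in triplicate. After 24 h attachment, compounds added at 10 and 50 μM for 72 h. Controls: 0.1 % DMSO (negative) and 10 % DMSO (positive). MTT added for 3 h at 37 °C, formazan dissolved in DMF/SDS (pH 4.5), absorbance read at 570 nm. Three independent experiments.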
# HeLa [3] = assay: Cytotoxicity against human HeLa cells assessed as mortality rate at 10 to 50 uM incubated for 72 hrs by MTT assay relative to control; type: functional; details: dose 10-50 µM; outline: as §1
# [4] = target: T1, BAG family molecular chaperone regulator 3; assay: Binding affinity to recombinant human BAG3 domain assessed as dissociation constant by SPR analysis
# Homo sapiens [5] = species: Homo sapiens; assay: Inhibition of Hsp70 (unknown origin) ATPase activity assessed as residual activity at 10 uM by ATPase activity incubated for 1 hr by ADP-glo assay relative to control
# Outline: (§2)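 HSP70 ATPase assay by ADP-Glo. HSP70 plus HSP40 pre-incubated with compound for 30 min at RT, then ATP added and reacted 1 h at 30 °C with 1 % DMSO final. ADP-Glo reagent added for 1 h, then detection reagent for 20 min, and luminescence read. Activity scaled between no-compound (100 %) and no-HSP70 (0 %) wells; run in duplicates.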
# Homo sapiens [6] = species: Homo sapiens; assay: Inhibition of Hsp70 (unknown origin) ATPase activity assessed as residual activity at 50 uM by ATPase activity incubated for 1 hr by ADP-glo assay relative to control; outline: as §2
# [7] = (§3) Binding affinity to recombinant human HSP70 assessed as dissociation constant by SPR analysis
# Outline: (§4)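 HSP70 amine-coupled on CM5 chip from 0.045 µg µl⁻¹ in 10 mM acetate pH 4.5, density 20 kRU, with unmodified reference surface. Compounds from 10 mM DMSO stocks diluted 1:20 in PBS-P (final 5.0 % DMSO), 10 concentrations by 1:2 dilution spanning 0–100 µM. Run at 25 °C, 20 µL/min, 90 s association, 400 s dissociation; KD reported ± SD.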
# HeLa [8] = assay: Induction of cell cycle arrest in human HeLa cells assessed as increase in hypodiploid nuclei incubated for 72 hrs by PI staining based flow cytometry analysis; type: functional; details: dose 1-10 µM
# Outline: (§5)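 HeLa cells (1×10^5/well) adhered 24 h, then treated 72 h with 10, 25 and 50 μM (reference inhibitor 1, 5, 10 μM), with 0.1 % DMSO negative and 10 % positive controls. Dead and live cells pooled, stained with 50 mg/L PI in 0.1 % citrate/0.1 % Triton X-100 for 30 min at 4 °C in the dark. Sub-G0/G1 percentage measured by flow cytometry, debris gated out.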
# [9] = Solubility of compound; type: physicochemical
# HeLa [10] = assay: Induction of apoptosis in human HeLa cells assessed as increase in caspase 3 expression incubated for 72 hrs by flow cytometry analysis; type: functional, cell-based; details: dose 10-50 µM
# Outline: (§6)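 HeLa cells (2.5×10^5/well) treated 24 h after seeding for 72 h at 10, 25, 50 μM (reference inhibitor 10 μM) or 0.1 % DMSO. Fixed in 1 % formaldehyde (20 min, 4 °C), permeabilized with 0.1 % Triton, stained with anti-caspase 3, anti-caspase 9 or anti-p21 plus secondary antibodies. Read by flow cytometry as percentage of positive cells.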
# HeLa [11] = assay: Induction of apoptosis in human HeLa cells assessed as increase in apoptotic cells at 30 uM incubated for 72 hrs by Annexin V-FITC/PI staining based flow cytometry analysis relative to control; type: functional
# Outline: (§7)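 HeLa cells (2×10^4) incubated 72 h at 20–50 μM. Stained with Annexin V-FITC and PI for 15 min at RT, then analysed by flow cytometry. Reported as percentage of live, apoptotic and necrotic cells versus control, mean ± SD of three independent experiments.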
# HeLa [12] = assay: Downregulation of FOXM1 expression in human HeLa cells incubated for 72 hrs by Western blot analysis; type: functional, cell-based
# Outline: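 HeLa cells treated 72 h at 30 and 15 μM. Lysates (30 μg protein) separated on 10 % SDS-PAGE and blotted with anti-FOXM1 (1:500), β-tubulin as loading control. Detection by ECL, quantified by densitometry.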
# HaCaT [13] = assay: Cytotoxicity against human HaCaT cells assessed as mortality at 10 to 50 uM incubated for 72 hrs by MTT assay; type: toxicity, cell-based; details: dose 10-50 µM
# HeLa [14] = assay: Downregulation of FOXM1 expression in human HeLa cells at 50 uM incubated for 72 hrs by Western blot analysis; type: functional, cell-based
# HeLa [15] = assay: Induction of cell cycle arrest in human HeLa cells assessed as increase in hypodiploid nuclei at 10 to 50 uM incubated for 72 hrs by PI staining based flow cytometry analysis; type: functional; details: dose 10-50 µM; outline: as §5
# HaCaT [16] = assay: Cytotoxicity against human HaCaT cells at 10 to 50 uM incubated for 24 hrs by MTT assay; type: toxicity, cell-based; details: dose 10-50 µM
# Outline: (§8)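 HaCaT keratinocytes seeded at 5.0×10^3 cells/well in triplicate and allowed to attach for 24 h. Exposed to 10 and 50 μM for 24, 48 or 72 h with 0.1 % DMSO control, then read by MTT reduction (3 h, 37 °C) with absorbance at 570 nm.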
# HeLa [17] = assay: Induction of apoptosis in human HeLa cells assessed as increase in caspase 9 expression incubated for 72 hrs by flow cytometry analysis; type: functional, cell-based; details: dose 10-50 µM; outline: as §6
# HaCaT [18] = assay: Cytotoxicity against human HaCaT cells at 10 to 50 uM incubated for 48 hrs by MTT assay; type: toxicity, cell-based; details: dose 10-50 µM; outline: as §8
# HaCaT [19] = assay: Cytotoxicity against human HaCaT cells at 10 to 50 uM incubated for 72 hrs by MTT assay; type: toxicity, cell-based; details: dose 10-50 µM; outline: as §8
# HeLa [20] = assay: Upregulation of p21 expression in human HeLa cells incubated for 72 hrs by flow cytometry analysis; type: functional, cell-based; details: dose 10-50 µM; outline: as §6
# HeLa [21] = assay: Cytotoxicity against human HeLa cells assessed as cell viability incubated for 72 hrs by MTT assay
# HeLa [22] = assay: Induction of apoptosis in human HeLa cells assessed as increase in apoptotic cells incubated for 72 hrs by Annexin V-FITC/PI staining based flow cytometry analysis; type: functional, cell-based; details: dose 20-50 µM; outline: as §7
# HeLa [23] = assay: Induction of apoptosis in human HeLa cells assessed as increase in apoptotic cells at 20 uM incubated for 72 hrs by Annexin V-FITC/PI staining based flow cytometry analysis relative to control; type: functional; outline: as §7
# HeLa [24] = assay: Induction of apoptosis in human HeLa cells assessed as increase in apoptotic cells at 50 uM incubated for 72 hrs by Annexin V-FITC/PI staining based flow cytometry analysis relative to control; type: functional; outline: as §7
# A549 = assay: Cytotoxicity against human A549 cells assessed as cell viability incubated for 72 hrs by MTT assay; type: functional, cell-based; details: A549, 72 h
# A-375 = assay: Cytotoxicity against human A-375 cells assessed as cell viability incubated for 72 hrs by MTT assay; type: functional, cell-based; details: A-375, 72 h
# Homo sapiens [25] = species: Homo sapiens; assay: as §3; outline: as §4
# T1 sequence (O95817 whole entry): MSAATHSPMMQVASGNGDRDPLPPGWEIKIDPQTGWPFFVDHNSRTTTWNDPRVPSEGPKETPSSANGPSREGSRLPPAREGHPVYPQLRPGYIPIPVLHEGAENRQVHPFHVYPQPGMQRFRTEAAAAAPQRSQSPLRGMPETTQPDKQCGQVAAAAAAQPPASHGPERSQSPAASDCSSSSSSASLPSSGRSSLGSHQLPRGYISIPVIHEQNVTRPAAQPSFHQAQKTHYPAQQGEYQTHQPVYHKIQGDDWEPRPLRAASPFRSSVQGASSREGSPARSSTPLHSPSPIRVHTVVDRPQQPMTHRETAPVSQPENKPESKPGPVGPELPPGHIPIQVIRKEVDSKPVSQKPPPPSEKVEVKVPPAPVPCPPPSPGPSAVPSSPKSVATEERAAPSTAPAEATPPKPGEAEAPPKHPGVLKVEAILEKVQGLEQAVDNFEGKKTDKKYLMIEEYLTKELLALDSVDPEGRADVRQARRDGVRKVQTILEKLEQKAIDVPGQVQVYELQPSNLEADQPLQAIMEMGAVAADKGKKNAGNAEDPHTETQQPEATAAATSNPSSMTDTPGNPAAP
compound,measurement,setting,value
CCCCNC(=O)C(c1ccccc1Br)N(Cc1ccccc1)C(=O)Cn1cc(CCC(C)C)nn1 (stereo not given),Activity,[1],inactive
CCCCNC(=O)C(c1ccc2cn[nH]c2c1)N(CC(C)CC)C(=O)Cn1cc(-c2cc(C)ccc2C)nn1 (stereo not given),mortality,HaCaT [2],60%
same,mortality,HeLa [3],70%
CCCCNC(=O)C(c1ccccc1Br)N(Cc1ccccc1)C(=O)Cn1cc(-c2ccccc2)nn1 (stereo not given),Activity,[1],inactive
CCCCNC(=O)C(c1ccc(Cl)nc1)N(CC(C)CC)C(=O)Cn1cc(C(C)(O)c2ccc(F)cc2)nn1 (stereo not given),Kd,[4],Not_determined
same,Activity,[1],inactive
CCCCNC(=O)C(c1cc(O)ccc1Br)N(CC(C)CC)C(=O)Cn1cc(-c2cccc(OC)c2)nn1 (stereo not given),Activity,[1],inactive
Cc1ccc(S(=O)(=O)CNC(=O)C(c2ccccc2Br)N(Cc2ccccc2)C(=O)Cn2cc(-c3ccccc3)nn2)cc1 (stereo not given),Activity,[1],inactive
CCn1c(=O)/c(=C2\Sc3ccccc3N2C)s/c1=C\c1cccc[n+]1C,Activity,Homo sapiens [5],30%
same,Activity,Homo sapiens [6],43%
same,Kd,[7],41 µM
same,Activity,[1],inactive
same,Activity,HeLa [8],Dose-dependent-effect
CCCCNC(=O)C(c1ccccc1Br)N(C(=O)Cn1cc(CCC(C)C)nn1)c1ccc(Cl)cc1 (stereo not given),Activity,[1],inactive
CCCCNC(=O)C(c1ccc(C(F)(F)F)cc1)N(CCC)C(=O)Cn1cc(-c2cccc(C)c2)nn1 (stereo not given),solubility,[9],Insoluble
CCCCNC(=O)C(c1c[nH]c(=O)[nH]c1=O)N(CC(C)CC)C(=O)Cn1cc(-c2cc(C)c(C)cc2C)nn1 (stereo not given),Activity,HeLa [10],Dose-dependent-effect
same,Activity,HeLa [11],23%
same,Activity,HeLa [12],Dose-dependent-effect
same,Activity,HaCaT [13],Non-toxic
same,Activity,Homo sapiens [5],20%
same,Activity,HeLa [14],inactive
same,Activity,Homo sapiens [6],40%
same,Activity,HeLa [15],Active
same,Activity,HaCaT [16],Non-toxic
same,Activity,HeLa [17],Dose-dependent-effect
same,Activity,HaCaT [18],Non-toxic
same,Activity,HaCaT [19],Non-toxic
same,Activity,HeLa [20],Dose-dependent-effect
same,Kd,[7],33.8 µM
same,IC50,HeLa [21],49.5 µM
same,Activity,HeLa [22],Dose-dependent-effect
same,Activity,HeLa [23],18.6%
same,mortality,HeLa [3],70%
same,Activity,HeLa [24],26.2%
CCOC(=O)CN1C(=O)S/C(=C\c2ccc(O)c(O)c2)C1=O,IC50,A549,32.3 µM
same,IC50,A-375,16.6 µM
same,Activity,Homo sapiens [25],inactive
same,IC50,HeLa [21],> 50 µM
CCCCNC(=O)C(c1c(Br)ccnc1Cl)N(CC(C)CC)C(=O)Cn1cc(-c2cccc(O)c2)nn1 (stereo not given),Activity,[1],inactive
CCCCNC(=O)C(c1ccccc1Br)N(CC(C)CC)C(=O)Cn1cc(CCC(C)C)nn1 (stereo not given),Activity,[1],inactive
